Source: article PMC2757082 (Biopolymers, 2009)
Where “and” joins values, the source holds several entries; their conditions need not be identical. Identical values can stand only once. Like-named read-outs stand apart in the source and are kept apart here.

Tests used:
Format in all cases: biochemical
[1] = target: T1, F1Fo-ATPase in bovine SMPs (Bos taurus, UniProt P00829); test: Bovine SMP ATP synthesis steady-state kinetic assay; conditions: for Ki: Bovine, ±SE
In short: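 ATP synthesis by bovine heart SMPs was read by coupling ATP production to NADP⁺ reduction at varied ADP (1.875–1200 μM). SMPs were preincubated 5 min with aurovertin (1% DMSO final) or DMSO control before substrate or coupling reagents. Apparent parameters came from Michaelis-Menten fits at each inhibitor level, with secondary plots fit by eqs 2–4. 3D fits of velocity against MgADP and inhibitor used eq 6 (mixed inhibition model).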

[2] = target: E. coli membrane F1Fo-ATPase (Escherichia coli, UniProt P0ABB4); test: E. coli everted membrane ATP hydrolysis steady-state kinetic assay
In short: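 Everted membrane vesicles came from E. coli strain LE392 and were used at 33 μg mL⁻¹, with 5 mM KCN to block chemiosmotic phosphorylation. ATP hydrolysis was read by the NADH-coupled assay, with aurovertin at 1% DMSO final. Michaelis-Menten fits of initial velocity gave apparent kinetic parameters at each inhibitor concentration. Secondary plots were fit with eqs 2–4, assuming residual catalytic activity at saturating inhibitor.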

[3] = target: F1Fo-ATPase from E. coli in liposomes (Escherichia coli, UniProt P0ABB4)
[4] = target: T1, F1Fo-ATPase in bovine SMPs; test: Bovine SMP ATP hydrolysis steady-state kinetic assay; conditions: for Vmax2 (maximal catalytic rate of ESI complex) / Ki: Bovine, ±SE
[5] = bovine, synthesis vs hydrolysis
[6] = HMM-based FRET level assignment, presence of aurovertin
[7] = aurovertin and ATP, Gaussian fit

Chain of F1Fo-ATPase from E. coli in liposomes (P0ABB4 2-460 limits assumed): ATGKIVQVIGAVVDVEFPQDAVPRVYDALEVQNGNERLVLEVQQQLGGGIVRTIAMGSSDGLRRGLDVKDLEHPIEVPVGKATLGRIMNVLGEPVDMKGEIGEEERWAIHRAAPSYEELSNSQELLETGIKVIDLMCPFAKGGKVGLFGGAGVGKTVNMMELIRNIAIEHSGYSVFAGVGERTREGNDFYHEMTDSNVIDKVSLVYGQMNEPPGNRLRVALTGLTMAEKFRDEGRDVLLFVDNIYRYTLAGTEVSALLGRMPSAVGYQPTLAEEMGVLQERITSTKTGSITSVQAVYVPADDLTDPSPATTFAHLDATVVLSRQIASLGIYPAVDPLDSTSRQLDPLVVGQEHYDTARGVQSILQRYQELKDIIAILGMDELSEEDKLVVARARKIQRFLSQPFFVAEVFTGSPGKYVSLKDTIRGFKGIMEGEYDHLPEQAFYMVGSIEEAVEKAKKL

SMILES: CC[C@H]1O[C@]2(C)[C@H](OC(C)=O)[C@@]1(C)O[C@@H](/C=C/C=C/C=C/c1oc(=O)cc(OC)c1C)[C@@H]2O [aurovertin, Aurovertin B]
- enzyme activity at saturating substrate and inhibitor concentrations ([1]; ATP synthesis): inactive
- increase in the value of the apparent Km ([1]; ATP synthesis, bovine SMPs): > 2 fold
- mechanism of inhibition of ATP synthesis ([1]; bovine SMPs): mixed inhibitor
- decrease of Ki(E) during ATP synthesis versus hydrolysis [1, 5]: 60 fold
- decrease of Ki(ES) during ATP synthesis versus hydrolysis [1, 5]: 5 fold
- Ki ([1]; read-out: Ki(E), ATP synthesis, 3D fit eq 6, n(E)=1, n(ES)=1): 13 ± 4 nM
- Ki ([1]; read-out: Ki(E), ATP synthesis, 3D fit eq 6, n(E)=2, n(ES)=1): 16 ± 2 nM
- Ki ([1]; read-out: Ki(ES), ATP synthesis, 3D fit eq 6, n(E)=1, n(ES)=1): 22 ± 3 nM
- Ki ([1]; read-out: Ki(ES), ATP synthesis, 3D fit eq 6, n(E)=2, n(ES)=1): 25 ± 4 nM
- Vmax2 (maximal catalytic rate of ESI complex) ([2]; E. coli, 3D fit eq 5, n(E)=2, n(ES)=1, ±SE): 0.06 ± 0.01 µmol/min/mg
- residual activity at saturating aurovertin ([2]; everted E. coli membranes, eq 5 fit): ~ 20% and 20%
- Ki ([2]; read-out: Ki(E), E. coli, 3D fit eq 5, n(E)=2, n(ES)=1, ±SE): 430 ± 70 nM
- Ki ([2]; read-out: Ki(ES), E. coli, 3D fit eq 5, n(E)=2, n(ES)=1, ±SE): 150 ± 20 nM
- remaining activity (turnover ratio in presence and absence of aurovertin) ([3]; 20 μM drug, 1 mM ATP): about 60%
- dwell time decay component τ [3, 6]: 28 ± 11 ms
- dwell time rise time τ [3, 6]: 16 ± 8 ms
- proximity factor P maximum, H level [3, 7]: 0.75
- proximity factor P maximum, L level [3, 7]: 0.31
- proximity factor P maximum, M level [3, 7]: 0.51
- fraction of F1Fo-ATPases showing stepwise changing FRET levels ([3]; saturating (20 μM) aurovertin, of 3685 marked photon bursts): 10.4%
- increase of the value of Vmax/Km ([4]; ATP hydrolysis, saturating aurovertin concentrations): 50%
- Vmax2 (maximal catalytic rate of ESI complex) ([4]; ATP hydrolysis, 3D fit eq 5, n(E)=1, n(ES)=1): 0.23 ± 0.01 µmol/min/mg
- Vmax2 (maximal catalytic rate of ESI complex) ([4]; ATP hydrolysis, 3D fit eq 5, n(E)=2, n(ES)=1): 0.22 ± 0.01 µmol/min/mg
- mechanism of inhibition of ATP hydrolysis ([4]; bovine SMPs): mixed mechanism of inhibition
- Ki ([4]; read-out: Ki(E), ATP hydrolysis, 3D fit eq 5, n(E)=1, n(ES)=1): 820 ± 250 nM
- Ki ([4]; read-out: Ki(E), ATP hydrolysis, 3D fit eq 5, n(E)=2, n(ES)=1): 960 ± 250 nM
- Ki ([4]; read-out: Ki(ES), ATP hydrolysis, 3D fit eq 5, n(E)=1, n(ES)=1): 119 ± 17 nM
- Ki ([4]; read-out: Ki(ES), ATP hydrolysis, 3D fit eq 5, n(E)=2, n(ES)=1): 120 ± 17 nM
- decrease of the value of Vmax for catalysis of ATP hydrolysis ([4]; saturating aurovertin, fit eq 2-4, n=1): ~ 2.5 fold
